# Calls of active or inactive are those of the source. No cut-off for these calls is given here. Where a SMILES comes first, the peptide text is derived from it.
# How the values were obtained:
# NCI-H460 = assay: Cytotoxic activity against human H460 cells incubated for 48 hrs by MTT assay; assay type: functional, cell-based; conditions: NCI-H460, 48 h
# HCT-116 = assay: Cytotoxic activity against human HCT116 cells incubated for 48 hrs by MTT assay; assay type: functional, cell-based; conditions: HCT-116, 48 h
# [1] = Cytotoxic activity against human H116 cells assessed as zone diffusion inhibition by measuring distance to perimeter (diffusion distance units) at 36 umol by disk diffusion soft agar colony inhibition assay (reference value: 0 unit); assay type: functional
# [2] = Cytotoxic activity against human H125 cells assessed as zone diffusion inhibition by measuring distance to perimeter (diffusion distance units) at 36 umol by disk diffusion soft agar colony inhibition assay (reference value: 0 unit); assay type: functional
# MCF7 [3] = assay: Cytotoxic activity against human MCF7 cells assessed as zone diffusion inhibition by measuring distance to perimeter (diffusion distance units) at 36 umol by disk diffusion soft agar colony inhibition assay (reference value: 0 unit); assay type: functional
# LNCaP [4] = assay: Cytotoxic activity against human LNCAP cells assessed as zone diffusion inhibition by measuring distance to perimeter (diffusion distance units) at 36 umol by disk diffusion soft agar colony inhibition assay (reference value: 0 unit); assay type: functional
# OVCAR-5 = assay: Cytotoxic activity against human OVCAR5 cells assessed as zone diffusion inhibition by measuring distance to perimeter (diffusion distance units) at 36 umol by disk diffusion soft agar colony inhibition assay (reference value: 0 unit); assay type: functional
# [5] = Cytotoxic activity against human U251N cells assessed as zone diffusion inhibition by measuring distance to perimeter (diffusion distance units) at 36 umol by disk diffusion soft agar colony inhibition assay (reference value: 0 unit); assay type: functional
# PANC-1 = assay: Cytotoxic activity against human PANC1 cells assessed as zone diffusion inhibition by measuring distance to perimeter (diffusion distance units) at 36 umol by disk diffusion soft agar colony inhibition assay (reference value: 0 unit); assay type: functional
# CCRF-CEM [6] = assay: Cytotoxic activity against human CEM cells assessed as zone diffusion inhibition by measuring distance to perimeter (diffusion distance units) at 36 umol by disk diffusion soft agar colony inhibition assay (reference value: 0 unit); assay type: functional
# CFU-GM [7] = assay: Cytotoxic activity against human CFU-GM cells assessed as zone diffusion inhibition by measuring distance to perimeter (diffusion distance units) at 36 umol by disk diffusion soft agar colony inhibition assay (reference value: 0 unit); assay type: functional
# [8] = Cytotoxic activity against human H116 cells assessed as zone diffusion inhibition by measuring distance to perimeter (diffusion distance units) at 9 umol by disk diffusion soft agar colony inhibition assay (reference value: 0 unit); assay type: functional
# [9] = Cytotoxic activity against human H125 cells assessed as zone diffusion inhibition by measuring distance to perimeter (diffusion distance units) at 9 umol by disk diffusion soft agar colony inhibition assay (reference value: 0 unit); assay type: functional
# MCF7 [10] = assay: Cytotoxic activity against human MCF7 cells assessed as zone diffusion inhibition by measuring distance to perimeter (diffusion distance units) at 9 umol by disk diffusion soft agar colony inhibition assay (reference value: 0 unit); assay type: functional
# LNCaP [11] = assay: Cytotoxic activity against human LNCAP cells assessed as zone diffusion inhibition by measuring distance to perimeter (diffusion distance units) at 9 umol by disk diffusion soft agar colony inhibition assay (reference value: 0 unit); assay type: functional
# [12] = Cytotoxic activity against human U251N cells assessed as zone diffusion inhibition by measuring distance to perimeter (diffusion distance units) at 9 umol by disk diffusion soft agar colony inhibition assay (reference value: 0 unit); assay type: functional
# CCRF-CEM [13] = assay: Cytotoxic activity against human CEM cells assessed as zone diffusion inhibition by measuring distance to perimeter (diffusion distance units) at 9 umol by disk diffusion soft agar colony inhibition assay (reference value: 0 unit); assay type: functional
# CFU-GM [14] = assay: Cytotoxic activity against human CFU-GM cells assessed as zone diffusion inhibition by measuring distance to perimeter (diffusion distance units) at 9 umol by disk diffusion soft agar colony inhibition assay (reference value: 0 unit); assay type: functional
# [15] = target: Dipeptidyl peptidase 4 (Homo sapiens) (UniProt P27487); assay: Inhibition of human recombinant DPP4 at 10 uM using H-Gly-Pro AMC substrate incubated for 30 mins by spectrophotometry
# Method in brief: (§1)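 Human recombinant DPP4 was assayed in 20 mM Tris-HCl pH 8.0 with 100 mM NaCl and 1 mM EDTA. Compound in DMSO was tested at 10 µM final, with three-fold serial dilutions down to 1.5 nM. H-Gly-Pro-AMC substrate was added as a 200 µM solution. After 30 min at 37 °C, fluorescence was read at excitation 355 and emission 455 nm. Background wells had no enzyme. All conditions were run in triplicate.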
# [16] = target: Dipeptidyl peptidase 4 (Homo sapiens) (UniProt P27487); assay: Inhibition of human recombinant DPP4 at <3.33 uM using H-Gly-Pro AMC substrate incubated for 30 mins by spectrophotometry; method in brief: as §1
# Dipeptidyl peptidase 4 (Homo sapiens), sequence (P27487 whole entry, looked up): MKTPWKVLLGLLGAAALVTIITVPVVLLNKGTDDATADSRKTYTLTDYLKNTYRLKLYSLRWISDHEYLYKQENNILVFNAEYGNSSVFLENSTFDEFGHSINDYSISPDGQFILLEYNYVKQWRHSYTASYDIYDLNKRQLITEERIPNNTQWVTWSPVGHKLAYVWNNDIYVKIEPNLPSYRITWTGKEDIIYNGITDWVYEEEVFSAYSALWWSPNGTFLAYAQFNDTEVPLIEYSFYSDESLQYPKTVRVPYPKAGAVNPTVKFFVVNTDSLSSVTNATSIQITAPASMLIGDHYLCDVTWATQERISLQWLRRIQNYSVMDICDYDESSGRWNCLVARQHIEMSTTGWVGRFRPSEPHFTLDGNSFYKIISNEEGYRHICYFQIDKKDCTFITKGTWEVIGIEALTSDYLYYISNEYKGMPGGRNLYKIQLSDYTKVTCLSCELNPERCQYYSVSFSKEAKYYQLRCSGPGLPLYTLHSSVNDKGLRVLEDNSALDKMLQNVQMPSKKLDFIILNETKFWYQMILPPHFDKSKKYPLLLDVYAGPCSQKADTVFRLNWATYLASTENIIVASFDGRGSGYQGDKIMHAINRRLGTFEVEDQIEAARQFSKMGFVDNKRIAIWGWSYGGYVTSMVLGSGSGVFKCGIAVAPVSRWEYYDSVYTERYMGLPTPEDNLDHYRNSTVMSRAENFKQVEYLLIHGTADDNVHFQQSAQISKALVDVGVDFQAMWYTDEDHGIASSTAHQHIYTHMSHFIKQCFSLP
SMILES,IC50 (NCI-H460),IC50 (HCT-116),inhibition zone (IZ) [1],inhibition zone (IZ) [2],inhibition zone (IZ) (MCF7 [3]),inhibition zone (IZ) (LNCaP [4]),inhibition zone (IZ) (OVCAR-5),inhibition zone (IZ) [5],inhibition zone (IZ) (PANC-1),inhibition zone (IZ) (CCRF-CEM [6]),inhibition zone (IZ) (CFU-GM [7]),inhibition zone (IZ) [8],inhibition zone (IZ) [9],inhibition zone (IZ) (MCF7 [10]),inhibition zone (IZ) (LNCaP [11]),inhibition zone (IZ) [12],inhibition zone (IZ) (CCRF-CEM [13]),inhibition zone (IZ) (CFU-GM [14]),inhibition [15],inhibition [16]
COc1cccc2c1C(=O)c1c(O)c3c(c(O)c1C2=O)C[C@@](O)(C(=O)CO)C[C@@H]3O[C@H]1C[C@H](N)[C@H](O)[C@H](C)O1 [DOXORUBICIN],200 nM,–,–,–,–,–,–,–,–,–,–,–,–,–,–,–,–,–,–,–
CC[C@H](C)[C@@H]1NC(=O)[C@@H]2CCCN2C(=O)[C@H](Cc2ccccc2)NC(=O)[C@H](C(C)C)NC(=O)[C@H](CC(C)C)NC(=O)[C@@H]2CCCN2C(=O)[C@@H]2CCCN2C(=O)[C@H](Cc2ccccc2)NC1=O (cyclo(LVFPIFPP)),–,< 10000 nM,600 U,550 U,500 U,500 U,200 U,500 U,200 U,600 U,700 U,200 U,300 U,300 U,300 U,300 U,350 U,400 U,15.7%,inactive
